Experimental findings from ChEMBL document CHEMBL5653605, “Reduced VEGF production, angiogenesis, and vascular regrowth contribute to the antitumor properties of dual mTORC1/mTORC2 inhibitors” (Cancer Res, 2011) are described below.

Series [1] deals with mTORC1 (Homo sapiens, UniProt P42345). As to the kind of experiment: Competitive inhibition of mTORC1 immunoprecipitated from human HeLa cells using His-tagged 4E-BP1 as substrate incubated for 30 mins in presence of ATP by chemiluminescence based ELISA. The procedure, abridged:
(§1)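 Native mTORC1 or mTORC2 complex immunoprecipitated from HeLa lysates; kinase reaction run at 1 mM ATP.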
Background: In an ELISA, binding on a coated surface is turned into a signal by an enzyme label.

Series [2] concerns the target mTORC2 (Homo sapiens, UniProt P42345). As to the kind of experiment: Competitive inhibition of mTORC2 immunoprecipitated from human HeLa cells using His-tagged 4E-BP1 as substrate incubated for 30 mins in presence of ATP by chemiluminescence based ELISA. The procedure, abridged: as §1
The target of series [3] is T1, Serine/threonine-protein kinase mTOR (Homo sapiens, UniProt P42345). As to the kind of experiment: Inhibition of mTOR (unknown origin).
Series [4] has as its target Phosphatidylinositol 4,5-bisphosphate 3-kinase catalytic subunit beta isoform (Homo sapiens, UniProt P42338). Nature of the series: Inhibition of PI3Kbeta (unknown origin) in presence of ATP by HTRF assay. The procedure, abridged:
(§2)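 PI3K activity by HTRF assay at […] ATP.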
A general note: Time-resolved FRET reads energy transfer from a long-lived donor to a nearby acceptor.

Series [5] has as its target Phosphatidylinositol 4,5-bisphosphate 3-kinase catalytic subunit gamma isoform (Homo sapiens, UniProt P48736). As to the kind of experiment: Inhibition of PI3Kgamma (unknown origin) in presence of ATP by HTRF assay. The procedure, abridged:
as §2

The target in series [6] is RAC-alpha serine/threonine-protein kinase (Homo sapiens) (UniProt P31749). Nature of the series: Inhibition of AKT phosphorylation at Ser 473 site in serum deprived/insulin stimulated human OVCAR-3 cells harboring PTEN and wild type PI3K preincubated for 2 hrs followed by insulin stimulation and measured immediately by Western blot analysis. Format: cell-based. The settings on record: dose 0.001-10 µM.
Chain of RAC-alpha serine/threonine-protein kinase (Homo sapiens) (P31749 whole entry): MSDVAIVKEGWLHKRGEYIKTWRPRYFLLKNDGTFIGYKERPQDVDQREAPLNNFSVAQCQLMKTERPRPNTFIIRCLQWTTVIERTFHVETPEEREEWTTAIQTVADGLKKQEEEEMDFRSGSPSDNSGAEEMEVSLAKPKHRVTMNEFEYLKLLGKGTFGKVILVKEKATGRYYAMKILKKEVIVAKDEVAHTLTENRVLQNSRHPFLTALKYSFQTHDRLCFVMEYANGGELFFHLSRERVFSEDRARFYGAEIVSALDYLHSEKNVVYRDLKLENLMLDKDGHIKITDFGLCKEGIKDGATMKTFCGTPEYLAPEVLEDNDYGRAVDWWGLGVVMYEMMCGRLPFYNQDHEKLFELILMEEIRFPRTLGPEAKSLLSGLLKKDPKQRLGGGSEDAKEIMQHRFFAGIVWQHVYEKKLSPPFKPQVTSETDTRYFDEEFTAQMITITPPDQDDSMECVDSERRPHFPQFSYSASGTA

Series [7] concerns the target Proline-rich AKT1 substrate 1 (Homo sapiens) (UniProt Q96B36). Nature of the series: Inhibition of PRAS40 phosphorylation at Ser 246 residue in serum deprived/insulin stimulated human OVCAR-3 cells harboring PTEN and wild type PI3K preincubated for 2 hrs followed by insulin stimulation and measured immediately by Western blot analysis. Format: cell-based. Conditions: dose 0.001-10 µM.

In series [8] the target is Eukaryotic translation initiation factor 4E-binding protein 1 (Homo sapiens) (UniProt Q13541). As to the kind of experiment: Inhibition of 4E-BP1 phosphorylation at Ser 37/46 residues in serum deprived/insulin stimulated human OVCAR-3 cells harboring PTEN and wild type PI3K preincubated for 2 hrs followed by insulin stimulation and measured immediately by Western blot analysis. It counts as cell-based. The settings on record: dose 0.001-10 µM. In general terms: In western blotting, separated proteins are transferred to a membrane and probed.
Chain of Eukaryotic translation initiation factor 4E-binding protein 1 (Homo sapiens) (Q13541 whole entry): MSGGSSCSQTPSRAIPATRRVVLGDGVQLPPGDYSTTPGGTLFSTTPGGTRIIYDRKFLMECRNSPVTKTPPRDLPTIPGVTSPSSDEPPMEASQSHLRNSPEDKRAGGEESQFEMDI

Series [9] has as its system OVCAR-3. As to the kind of experiment: Inhibition of S6K phosphorylation at 235/236 residues in serum deprived/insulin stimulated human OVCAR-3 cells harboring PTEN and wild type PI3K at 0.001 to 10 uM preincubated for 2 hrs followed by insulin stimulation and measured immediately by Western blot analysis. It counts as cell-based. Conditions: dose 0.001-10 µM.
Series [10] concerns OVCAR-3. As to the kind of experiment: Inhibition of S6K at […] residues in serum deprived/insulin stimulated human OVCAR-3 cells harboring PTEN and wild type PI3K assessed as inhibition of s6 substrate phosphorylation at […] residue at 0.001 to 10 uM preincubated for 2 hrs followed by insulin stimulation and measured immediately by Western blot analysis. Conditions: dose 0.001-10 µM. Format: cell-based.

The subject of series [11] is Mus musculus. As to the kind of experiment: In vivo inhibition of 4E-BP1 phosphorylation at Ser37/46 residues in nu/nu CD-1 mouse xenografted with human GEO cells at 65 mg/kg administered for 12 days and measured 2 hrs post last dose by Western blot analysis. Conditions: time 290.0 hrs. It counts as functional, organism-based. The procedure, abridged: (§3)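 nu/nu CD-1 mice carrying s.c. GEO flank xenografts dosed 65 mg/kg for 12 days; tumors snap-frozen 2, 8, 24 h after dosing, homogenized in Triton X-100/HEPES pH 7.4 lysis buffer with phosphatase inhibitors; phospho and total 4E-BP1 (37/46), Akt (S473), S6 (235/236) quantified by Western blot; n=2.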

Series [12] concerns Mus musculus. Nature of the series: In vivo inhibition of S6 phosphorylation at 235/236 residues in nu/nu CD-1 mouse xenografted with human GEO cells at 65 mg/kg administered for 12 days and measured 2 to 24 hrs post last dose by Western blot analysis. It counts as functional, organism-based. Conditions: time 290-312 hrs. The procedure, abridged: as §3
The nature of series [13]: Drug concentration in nu/nu CD-1 mouse plasma xenografted with human GEO cells at 65 mg/kg administered for 12 days and measured 8 hrs post last dose. It counts as ADME, organism-based. The procedure, abridged:
(§4)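 nu/nu CD-1 mice bearing s.c. right-flank GEO xenografts dosed at 65 mg/kg for 12 days; plasma drug level sampled at 2 or 8 h after last dose; median reported.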

Series [14] in a line: Drug concentration in nu/nu CD-1 mouse plasma xenografted with human GEO cells at 65 mg/kg administered for 12 days and measured 2 hrs post last dose. It counts as ADME, organism-based. The procedure, abridged: as §4
Series [15] has as its system GEO. As to the kind of experiment: Antitumor activity against human GEO cells xenografted in nu/nu CD-1 mouse assessed as slower tumor growth at 65 mg/kg administered once a day for 12 days and measured twice weekly. The settings on record: time 12.0 day. It counts as functional, organism-based.
The test system of series [16] is NCI-H292. Nature of the series: Antitumor activity against human NCI-H292 cells xenografted in nu/nu CD-1 mouse assessed as tumor growth inhibition at 50 mg/kg qd administered for 21 days and measured twice weekly relative to control. Format: functional. The settings on record: NCI-H292, 504 h, time 21 day, read-out: TGI. The procedure, abridged: (§5)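 Xenograft combination study: H292 or Ovar-5 cells implanted s.c. in the right flank of nu/nu CD-1 mice. Ovar-5 cells grown in RPMI with 10% serum and 1% L-glutamine. […] Tumor growth followed, with growth inhibition reported as median TGI over the dosing period.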

The subject of series [17] is NCI-H292. As to the kind of experiment: Antitumor activity against human NCI-H292 cells xenografted in nu/nu CD-1 mouse assessed as tumor growth inhibition at 50 mg/kg qd administered for 21 days in presence of sunitinib and measured twice weekly relative to control. Conditions: NCI-H292, 504 h, time 21 day, read-out: TGI. Format: functional. The procedure, abridged:
as §5

Series [18] deals with NCI-H292. Nature of the series: Antitumor activity against human NCI-H292 cells xenografted in nu/nu CD-1 mouse assessed as maximal tumor regression at 50 mg/kg qd administered for 21 days in presence of sunitinib and measured twice weekly relative to control. Format: functional. Conditions: time 21 day.
Series [19] has as its system OVCAR-5. Nature of the series: Antitumor activity against human OVCAR-5 cells xenografted in nu/nu CD-1 mouse assessed as tumor growth inhibition at 50 mg/kg qd administered for 14 days and measured twice weekly relative to control. The settings on record: OVCAR-5, 336 h, time 14 day, read-out: TGI. It counts as functional. The procedure, abridged: as §5
Series [20] relates to OVCAR-5. As to the kind of experiment: Antitumor activity against human OVCAR-5 cells xenografted in nu/nu CD-1 mouse assessed as tumor growth inhibition at 50 mg/kg qd administered for 14 days in presence of sunitinib and measured twice weekly relative to control. Format: functional. The settings on record: OVCAR-5, 336 h, time 14 day, read-out: TGI. The procedure, abridged:
as §5

Series [21] concerns OVCAR-5. Nature of the series: Antitumor activity against human OVCAR-5 cells xenografted in nu/nu CD-1 mouse assessed as maximal tumor regression at 50 mg/kg qd administered for 14 days in presence of sunitinib and measured twice weekly relative to control. Format: functional. The settings on record: time 14 day.
Series [22] addresses T1, Serine/threonine-protein kinase mTOR. As to the kind of experiment: Inhibition of mTOR (unknown origin) assessed as reduction in 4E-BP1 phosphorylation by cell based assay.
Series [23] concerns the target Vascular endothelial growth factor receptor 2 (Homo sapiens, UniProt P35968). Nature of the series: Inhibition of VEGFR2 phosphorylation (unknown origin) by cell based assay.
The target of series [24] is Epidermal growth factor receptor (Homo sapiens, UniProt P00533). As to the kind of experiment: Inhibition of EGFR phosphorylation (unknown origin) by cell based assay.
Chain of Epidermal growth factor receptor (P00533 whole entry): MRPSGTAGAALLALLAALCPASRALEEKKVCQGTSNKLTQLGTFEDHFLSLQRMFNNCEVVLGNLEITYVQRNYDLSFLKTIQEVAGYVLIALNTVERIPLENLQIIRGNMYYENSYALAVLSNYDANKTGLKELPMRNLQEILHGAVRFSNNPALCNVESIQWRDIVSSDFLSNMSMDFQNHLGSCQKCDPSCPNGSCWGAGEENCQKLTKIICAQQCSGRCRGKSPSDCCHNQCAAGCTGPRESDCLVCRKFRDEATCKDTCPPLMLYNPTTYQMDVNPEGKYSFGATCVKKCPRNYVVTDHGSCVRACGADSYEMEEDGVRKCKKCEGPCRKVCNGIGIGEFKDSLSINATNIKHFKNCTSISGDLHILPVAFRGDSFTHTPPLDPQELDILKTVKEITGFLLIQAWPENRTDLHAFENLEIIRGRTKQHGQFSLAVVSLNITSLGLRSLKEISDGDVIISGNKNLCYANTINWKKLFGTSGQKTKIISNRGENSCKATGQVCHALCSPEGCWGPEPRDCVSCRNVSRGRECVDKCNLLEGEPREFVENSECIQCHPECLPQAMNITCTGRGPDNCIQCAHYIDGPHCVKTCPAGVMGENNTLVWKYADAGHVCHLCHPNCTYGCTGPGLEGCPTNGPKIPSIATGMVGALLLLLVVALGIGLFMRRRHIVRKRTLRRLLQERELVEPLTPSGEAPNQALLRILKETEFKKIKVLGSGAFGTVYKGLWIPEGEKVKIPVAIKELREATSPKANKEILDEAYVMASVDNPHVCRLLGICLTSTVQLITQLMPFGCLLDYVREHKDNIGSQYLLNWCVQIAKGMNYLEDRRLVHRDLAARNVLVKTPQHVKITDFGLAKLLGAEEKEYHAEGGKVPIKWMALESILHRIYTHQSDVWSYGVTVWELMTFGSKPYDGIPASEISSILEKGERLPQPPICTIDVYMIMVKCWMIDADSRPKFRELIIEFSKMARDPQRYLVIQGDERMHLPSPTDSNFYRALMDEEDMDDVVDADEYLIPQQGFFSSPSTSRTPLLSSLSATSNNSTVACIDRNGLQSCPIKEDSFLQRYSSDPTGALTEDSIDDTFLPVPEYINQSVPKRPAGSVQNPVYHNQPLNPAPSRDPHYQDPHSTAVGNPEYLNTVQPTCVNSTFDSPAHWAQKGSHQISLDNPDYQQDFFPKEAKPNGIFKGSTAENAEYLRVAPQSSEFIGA
Series [25] has as its target Ephrin type-A receptor 2 (Homo sapiens, UniProt P29317). As to the kind of experiment: Inhibition of EphA2 phosphorylation (unknown origin) by cell based assay.
The target of series [26] is Proto-oncogene tyrosine-protein kinase Src (Homo sapiens, UniProt P12931). As to the kind of experiment: Inhibition of SRC (unknown origin) assessed as reduction in phosphorylated FAK level by cell based assay.
Chain of Proto-oncogene tyrosine-protein kinase Src (P12931 2-536 limits assumed): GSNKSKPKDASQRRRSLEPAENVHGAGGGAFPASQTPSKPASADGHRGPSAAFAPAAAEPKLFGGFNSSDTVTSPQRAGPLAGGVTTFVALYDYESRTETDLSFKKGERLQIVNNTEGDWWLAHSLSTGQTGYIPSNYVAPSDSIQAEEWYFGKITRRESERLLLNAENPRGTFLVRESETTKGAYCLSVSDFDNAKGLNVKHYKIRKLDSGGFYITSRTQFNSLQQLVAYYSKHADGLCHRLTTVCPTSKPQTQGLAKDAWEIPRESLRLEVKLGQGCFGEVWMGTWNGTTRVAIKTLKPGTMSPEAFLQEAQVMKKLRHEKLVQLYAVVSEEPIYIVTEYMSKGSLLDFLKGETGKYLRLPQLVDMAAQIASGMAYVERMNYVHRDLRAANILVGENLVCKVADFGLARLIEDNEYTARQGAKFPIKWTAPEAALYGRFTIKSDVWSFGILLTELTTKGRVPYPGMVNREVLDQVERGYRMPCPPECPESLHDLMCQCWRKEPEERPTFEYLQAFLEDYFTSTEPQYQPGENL
Series [27] can be described thus: Inhibition of MAPK (unknown origin) signaling axis assessed as reduction in phosphorylated ERK1/2 level by cell based assay. Conditions: Homo sapiens.
Series [28] deals with Mus musculus. Nature of the series: In vivo inhibition of AKT phosphorylation at Ser473 residues in nu/nu CD-1 mouse xenografted with human GEO cells at 65 mg/kg administered for 12 days and measured 2 to 24 hrs post last dose by Western blot analysis relative to control. Conditions: time 290-312 hrs.
Series [29] deals with NCI-H292. Nature of the series: Antitumor activity against human NCI-H292 cells xenografted in nu/nu CD-1 mouse assessed as tumor growth inhibition at 40 mg/kg qd administered for 21 days and measured twice weekly relative to control. It counts as functional. The settings on record: NCI-H292, 504 h, time 21 day, read-out: TGI. The procedure, abridged:
as §5

For series [30], the system named is NCI-H292. Nature of the series: Antitumor activity against human NCI-H292 cells xenografted in nu/nu CD-1 mouse assessed as tumor growth inhibition at 40 mg/kg qd administered for 21 days in presence of OSI-027 and measured twice weekly relative to control. Format: functional. The settings on record: NCI-H292, 504 h, time 21 day, read-out: TGI. The procedure, abridged: as §5

Series [31] concerns NCI-H292. As to the kind of experiment: Antitumor activity against human NCI-H292 cells xenografted in nu/nu CD-1 mouse assessed as maximal tumor regression at 40 mg/kg qd administered for 21 days in presence of OSI-027 and measured twice weekly relative to control. Format: functional. Conditions: time 21 day.
In series [32] the test system is OVCAR-5. As to the kind of experiment: Antitumor activity against human OVCAR-5 cells xenografted in nu/nu CD-1 mouse assessed as tumor growth inhibition at 40 mg/kg qd administered for 14 days and measured twice weekly relative to control. It counts as functional. Conditions: OVCAR-5, 336 h, time 14 day, read-out: TGI. The procedure, abridged:
as §5

Series [33] concerns OVCAR-5. Nature of the series: Antitumor activity against human OVCAR-5 cells xenografted in nu/nu CD-1 mouse assessed as tumor growth inhibition at 40 mg/kg qd administered for 14 days in presence of OSI-027 and measured twice weekly relative to control. It counts as functional. The settings on record: OVCAR-5, 336 h, time 14 day, read-out: TGI. The procedure, abridged:
as §5

Series [34] deals with OVCAR-5. As to the kind of experiment: Antitumor activity against human OVCAR-5 cells xenografted in nu/nu CD-1 mouse assessed as maximal tumor regression at 40 mg/kg qd administered for 14 days in presence of OSI-027 and measured twice weekly relative to control. Conditions: time 14 day. Format: functional.

Active and inactive are the calls of the source. No cut-off for these calls is given here.

Chain of Ephrin type-A receptor 2 (P29317 whole entry): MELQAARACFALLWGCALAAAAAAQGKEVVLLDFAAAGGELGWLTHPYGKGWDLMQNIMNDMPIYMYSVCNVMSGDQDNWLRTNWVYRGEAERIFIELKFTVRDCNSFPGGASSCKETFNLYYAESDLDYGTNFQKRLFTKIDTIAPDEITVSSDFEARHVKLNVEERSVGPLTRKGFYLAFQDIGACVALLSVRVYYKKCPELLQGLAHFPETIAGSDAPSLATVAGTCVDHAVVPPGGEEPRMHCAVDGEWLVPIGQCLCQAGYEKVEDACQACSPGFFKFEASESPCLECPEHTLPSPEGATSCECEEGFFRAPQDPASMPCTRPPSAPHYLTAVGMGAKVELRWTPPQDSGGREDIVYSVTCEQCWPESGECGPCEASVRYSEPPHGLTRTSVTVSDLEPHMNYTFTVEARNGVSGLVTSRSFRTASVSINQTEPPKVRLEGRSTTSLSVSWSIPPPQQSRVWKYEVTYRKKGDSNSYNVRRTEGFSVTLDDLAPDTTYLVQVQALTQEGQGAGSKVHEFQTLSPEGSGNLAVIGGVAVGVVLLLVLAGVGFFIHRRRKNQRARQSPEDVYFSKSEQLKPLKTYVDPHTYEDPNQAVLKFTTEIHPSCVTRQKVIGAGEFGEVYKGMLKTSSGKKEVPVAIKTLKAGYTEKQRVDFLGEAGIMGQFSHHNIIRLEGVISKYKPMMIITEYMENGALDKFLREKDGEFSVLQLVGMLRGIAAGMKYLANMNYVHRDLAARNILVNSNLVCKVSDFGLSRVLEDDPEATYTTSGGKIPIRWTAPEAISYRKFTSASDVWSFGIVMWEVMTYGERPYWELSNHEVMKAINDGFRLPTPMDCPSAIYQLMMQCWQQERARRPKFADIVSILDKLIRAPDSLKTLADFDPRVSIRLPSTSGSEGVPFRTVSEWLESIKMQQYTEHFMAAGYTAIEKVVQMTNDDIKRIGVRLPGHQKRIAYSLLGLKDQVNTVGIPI
Chain of Vascular endothelial growth factor receptor 2 (P35968 whole entry): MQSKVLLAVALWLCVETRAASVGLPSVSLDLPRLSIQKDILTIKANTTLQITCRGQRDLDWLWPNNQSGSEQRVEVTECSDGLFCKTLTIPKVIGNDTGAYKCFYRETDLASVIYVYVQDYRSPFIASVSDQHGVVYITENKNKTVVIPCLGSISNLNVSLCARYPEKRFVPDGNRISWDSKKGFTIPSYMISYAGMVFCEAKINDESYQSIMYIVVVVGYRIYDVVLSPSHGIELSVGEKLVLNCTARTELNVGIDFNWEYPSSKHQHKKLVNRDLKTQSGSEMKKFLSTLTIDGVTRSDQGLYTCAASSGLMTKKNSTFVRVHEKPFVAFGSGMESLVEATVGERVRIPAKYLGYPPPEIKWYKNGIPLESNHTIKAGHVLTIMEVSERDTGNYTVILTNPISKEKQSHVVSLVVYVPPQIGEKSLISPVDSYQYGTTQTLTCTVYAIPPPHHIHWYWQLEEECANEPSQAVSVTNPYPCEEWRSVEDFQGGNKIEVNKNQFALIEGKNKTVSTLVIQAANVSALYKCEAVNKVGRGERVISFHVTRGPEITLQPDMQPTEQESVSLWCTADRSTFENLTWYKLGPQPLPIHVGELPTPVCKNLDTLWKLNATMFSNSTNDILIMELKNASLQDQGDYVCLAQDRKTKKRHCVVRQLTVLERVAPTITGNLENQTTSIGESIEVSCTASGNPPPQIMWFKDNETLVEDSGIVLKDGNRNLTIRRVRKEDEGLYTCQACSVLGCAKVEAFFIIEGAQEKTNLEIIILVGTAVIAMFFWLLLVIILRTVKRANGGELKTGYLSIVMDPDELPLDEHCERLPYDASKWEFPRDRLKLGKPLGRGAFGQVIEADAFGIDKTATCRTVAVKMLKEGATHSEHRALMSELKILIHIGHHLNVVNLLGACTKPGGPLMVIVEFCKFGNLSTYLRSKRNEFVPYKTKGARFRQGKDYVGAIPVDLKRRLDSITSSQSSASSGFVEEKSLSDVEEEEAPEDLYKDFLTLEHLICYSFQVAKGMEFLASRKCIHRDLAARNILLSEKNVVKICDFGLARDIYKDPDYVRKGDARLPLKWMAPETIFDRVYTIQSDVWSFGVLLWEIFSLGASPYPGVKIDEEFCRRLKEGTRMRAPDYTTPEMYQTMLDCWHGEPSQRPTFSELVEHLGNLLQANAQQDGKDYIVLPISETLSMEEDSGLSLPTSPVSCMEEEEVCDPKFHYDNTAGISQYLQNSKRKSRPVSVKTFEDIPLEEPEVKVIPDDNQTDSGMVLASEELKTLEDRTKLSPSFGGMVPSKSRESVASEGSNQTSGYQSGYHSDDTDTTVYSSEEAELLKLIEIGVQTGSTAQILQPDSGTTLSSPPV

Take `COc1cccc2cc(-c3nc([C@H]4CC[C@H](C(=O)O)CC4)n4ncnc(N)c34)[nH]c12` [OSI-027]: the IC50 in [1] was 22 nM; in series [2] it was 65 nM; in series [3], 4 nM; in [4], more than 30 µM; in series [5], 420 nM; in [22], 1000 nM. Moreover, the concentration for half-maximal inhibition (IC50) in [23] is more than 40 µM; in series [24] it was more than 40 µM; in series [25], more than 40 µM; in [26] it was more than 40 µM; in [27] it was more than 20 µM. The inhibition entry in series [6], in [7] and in [8] was “Dose-Dependent Effect” in each case. The inhibition result in series [9], in series [10], in series [11], in series [12] and in [28] was “Active” in each case. In [13], this compound registered a concentration at 296 h of 14.9 µM. The compound further gave a concentration at 290 h in series [14] of 21.3 µM. The result in [15] was Active. Also, the inhibition in vivo at 50 mg/kg turned out to be 61% in series [16], 100% in series [17], 55% in [19] and 100% in [20]. The Activity in [18] is reported as 59%; in series [21], 38%.
On to `CCN(CC)CCNC(=O)c1c(C)[nH]c(/C=C2\C(=O)Nc3ccc(F)cc32)c1C` [SUNITINIB], for which the inhibition in vivo at 40 mg/kg came out at 47% in series [29], 100% in series [30], 68% in series [32] and 100% in [33]. For the same compound, the figures for the Activity in series [31] and in series [34] were 59% and 38%, respectively.

One may read the IC50 as the midpoint of a concentration-inhibition curve.
